Experimental data collected from several papers.
Each line is one published result; the experiments were not run side by side. ≈ marks a conversion by molar mass, not a printed value.

| Structure (SMILES) | test | system | conditions | endpoint | value |
| --- | --- | --- | --- | --- | --- |
| CC(C)(C)c1cc(NC(=O)Nc2ccc(Oc3ccnc4[nH]c(=O)cnc34)cc2F)n(-c2ccccc2)n1 | general toxicity | CD-1 mouse | oral, single dose | MTD | 40 mg/kg |
| CCCC(CCC)NC(=O)c1ccc2c(c1)OCO2 | general toxicity | Swiss mouse | intraperitoneal | MTD | 700 mg/kg |
| Cc1ncc(C)n2nc(/C=C/c3nc(N4CCCC4)cc(N4CCOCC4)n3)nc12 |  | male beagle dog, plasma | oral, 0.3 mg/kg | Tmax | 1.2 h |
| COc1ccc(C2=Nn3c(nnc3-c3cc(-c4ccc(Cl)cc4)n[nH]3)SC2C)cc1 (stereo not drawn) | general toxicity | mouse | intravenous, 4 mg/kg, single dose | MTD | 4 mg/kg |
| CCCc1ccc(-c2ccc([C@@H](CO)C(=O)N[C@H](C)c3ccccc3)cc2)cc1 |  | PBS | pH 7.4 | kinetic solubility | < 1 µM |
| Nc1ncc(-c2nc(N3CCOCC3)nc(N3CCOCC3)n2)c(C(F)F)n1 | shake flask | FaSSIF | 24 h | thermodynamic solubility | 7.6 µM |
| C[C@H](N)Cn1ncc2ccc3c(c21)CCCO3 | potentiometric | water |  | pKa | 8.45 |
| CC(=O)N[C@@H](CC(N)=O)C(=O)N[C@@H](CCCNC(=N)N)C(=O)N[C@@H](CC(C)C)C(=O)N[C@H]1CSSC[C@@H](C(=O)N[C@H](C(N)=O)[C@@H](C)O)NC(=O)[C@H](CCCNC(=N)N)NC(=O)[C@H](Cc2c[nH]cn2)NC(=O)[C@H](Cc2cccc3ccccc23)NC(=O)CNC(=O)[C@H](Cc2c[nH]c3ccccc23)NC(=O)[C@H](CC(=O)O)NC(=O)[C@H](CCC(N)=O)NC(=O)[C@H](Cc2c[nH]c3ccccc23)NC(=O)[C@H](C(C)C)NC1=O |  | PBS | pH 7.4 | solubility | 340 µg/mL (≈ 169 µM) |
| C=C(CC)C(=O)c1ccc(OCC(=O)O)c(Cl)c1Cl | general toxicity | mouse | intraperitoneal | MTD | 30 mg/kg |
| CCCCCCCCCCCC(=O)OC[C@@H](COP(=O)(O)OCCNC(=O)c1ccc(Cn2c(=O)[nH]c3c(N)nc(OCCOC)nc32)cc1)OC(=O)CCCCCCCCCCC | general toxicity | mouse | intravenous | MTD | 150 mg/kg |
| Cc1cc(C)nc(Nc2ncc(C(=O)NCCc3c(C)[nH]c4ccccc34)cn2)c1 |  |  |  | pKa | 5.8 |
| OC(c1ccc(F)cc1)C(F)(F)CCN1CCC(O)(c2ccc(Cl)cc2)CC1 (racemic) |  | PBS | 2 h, pH 7.4, 25 °C | kinetic solubility | 3.4 µM (≈ 1.41 µg/mL) |
| CC(=O)N[C@@H](CC(N)=O)C(=O)N[C@@H](CC(N)=O)C(=O)N[C@@H](CC(C)C)C(=O)N[C@H]1CSSC[C@@H](C(=O)N[C@H](C(N)=O)[C@@H](C)O)NC(=O)[C@H](CCCNC(=N)N)NC(=O)[C@H](Cc2c[nH]cn2)NC(=O)[C@H](Cc2cccc3ccccc23)NC(=O)CNC(=O)[C@H](Cc2c[nH]c3ccccc23)NC(=O)[C@H](CC(=O)O)NC(=O)[C@H](CCC(N)=O)NC(=O)[C@H](Cc2c[nH]c3ccccc23)NC(=O)[C@H](C(C)C)NC1=O |  | PBS | pH 7.4 | solubility | 270 µg/mL (≈ 137 µM) |
| N=c1c2c(-c3ccccc3)c(-c3ccccc3)n(Cc3ccccc3)c2ncn1[C@H]1CC[C@H](O)CC1 |  | male beagle dog, plasma | oral, 1 mg/kg, single dose | Tmax | ~15 h |
| CC[C@H](C)[C@H](NC(=O)[C@H](CO)NC(=O)[C@H](CCCNC(=N)N)NC(C)=O)C(=O)N[C@H]1CSSC[C@@H](C(=O)N[C@H](C(N)=O)[C@@H](C)O)NC(=O)[C@H](CCCNC(=N)N)NC(=O)[C@H](Cc2c[nH]cn2)NC(=O)[C@H](C)NC(=O)CNC(=O)[C@H](Cc2c[nH]c3ccccc23)NC(=O)[C@H](CC(=O)O)NC(=O)[C@H](CCC(N)=O)NC(=O)[C@H](Cc2cccc3ccccc23)NC(=O)[C@H](C(C)C)NC1=O |  | PBS | pH 7.4 | solubility | 2110 µg/mL (≈ 1130 µM) |
| COc1ccnc(C(=O)N[C@H]2COC(=O)[C@H](Cc3ccccc3)[C@@H](OC(=O)C(C)C)[C@H](C)OC2=O)c1OCOC(=O)C(C)C |  |  |  | pKa | 2.4 |
| CC[C@H](C)[C@H](NC(=O)[C@H](CO)NC(=O)[C@H](CCCNC(=N)N)NC(C)=O)C(=O)N[C@H]1CSSC[C@@H](C(=O)N[C@H](C(N)=O)[C@@H](C)O)NC(=O)[C@H](CCCNC(=N)N)NC(=O)[C@H](Cc2c[nH]cn2)NC(=O)[C@H](Cc2cccc3ccccc23)NC(=O)CNC(=O)[C@H](Cc2c[nH]c3ccccc23)NC(=O)[C@H](CC(=O)O)NC(=O)[C@H](CCC(N)=O)NC(=O)[C@H](Cc2c[nH]c3ccccc23)NC(=O)[C@H](C(C)C)NC1=O |  | PBS | pH 7.4 | solubility | 390 µg/mL (≈ 197 µM) |
| CC(C)CCC[C@@H](C)[C@H]1CC[C@H]2[C@@H]3CC=C4C[C@@H](OCCCNC(=O)CCC(=O)NCCCC[C@H](NC(=O)[C@H]5CCCN5C(=O)[C@H](CCC(=O)O)NC(=O)[C@H](C)NC(=O)[C@@H](NC(=O)C[C@H](O)[C@H](CC(C)C)NC(=O)[C@H](CC(N)=O)NC(=O)[C@@H](NC(=O)[C@@H](N)CCC(=O)O)C(C)C)C(C)C)C(N)=O)CC[C@]4(C)[C@H]3CC[C@]12C |  | aqueous buffer | pH 6.5 | thermodynamic solubility | > 3000 µg/mL |
